Among the data in ChEMBL document CHEMBL1144389, “Optimization of purine based PDE1/PDE5 inhibitors to a potent and selective PDE5 inhibitor for the treatment of male ED” (Bioorg Med Chem Lett, 2005) are IC50, Ratio and inhibition values, retold here.

The structures appear in SMILES notation. A value given as a limit tells only on which side of the number the result lay.

Test [1] has as its target T1, cGMP-specific 3',5'-cyclic phosphodiesterase (Homo sapiens, UniProt O76074). Kind of test: Inhibition of human phosphodiesterase 5.
Test [2] addresses Phosphodiesterases; PDE5 & PDE6 (Homo sapiens) (UniProt O76074+Q13956+P18545+P35913+O43924+P16499+P51160). In words: Relative binding to Phosphodiesterase 6 and Phosphodiesterase 5, ratio of IC50. It is filed as protein assay.
Test [3] addresses Phosphodiesterase, PDE1/PDE5 (Homo sapiens) (UniProt O76074+P54750+Q01064+Q14123). In words: Relative binding to Phosphodiesterase 1 and Phosphodiesterase 5, ratio of IC50. It is filed as protein assay.
The target of test [4] is T1, cGMP-specific 3',5'-cyclic phosphodiesterase. In words: Percentage inhibition of human phosphodiesterase 5 at 100 nM.
For test [5], the target named is cAMP and cAMP-inhibited cGMP 3',5'-cyclic phosphodiesterase 10A (Homo sapiens, UniProt Q9Y233). Kind of test: Inhibitory concentration against human phosphodiesterase 10.
cAMP and cAMP-inhibited cGMP 3',5'-cyclic phosphodiesterase 10A, sequence (Q9Y233 whole entry): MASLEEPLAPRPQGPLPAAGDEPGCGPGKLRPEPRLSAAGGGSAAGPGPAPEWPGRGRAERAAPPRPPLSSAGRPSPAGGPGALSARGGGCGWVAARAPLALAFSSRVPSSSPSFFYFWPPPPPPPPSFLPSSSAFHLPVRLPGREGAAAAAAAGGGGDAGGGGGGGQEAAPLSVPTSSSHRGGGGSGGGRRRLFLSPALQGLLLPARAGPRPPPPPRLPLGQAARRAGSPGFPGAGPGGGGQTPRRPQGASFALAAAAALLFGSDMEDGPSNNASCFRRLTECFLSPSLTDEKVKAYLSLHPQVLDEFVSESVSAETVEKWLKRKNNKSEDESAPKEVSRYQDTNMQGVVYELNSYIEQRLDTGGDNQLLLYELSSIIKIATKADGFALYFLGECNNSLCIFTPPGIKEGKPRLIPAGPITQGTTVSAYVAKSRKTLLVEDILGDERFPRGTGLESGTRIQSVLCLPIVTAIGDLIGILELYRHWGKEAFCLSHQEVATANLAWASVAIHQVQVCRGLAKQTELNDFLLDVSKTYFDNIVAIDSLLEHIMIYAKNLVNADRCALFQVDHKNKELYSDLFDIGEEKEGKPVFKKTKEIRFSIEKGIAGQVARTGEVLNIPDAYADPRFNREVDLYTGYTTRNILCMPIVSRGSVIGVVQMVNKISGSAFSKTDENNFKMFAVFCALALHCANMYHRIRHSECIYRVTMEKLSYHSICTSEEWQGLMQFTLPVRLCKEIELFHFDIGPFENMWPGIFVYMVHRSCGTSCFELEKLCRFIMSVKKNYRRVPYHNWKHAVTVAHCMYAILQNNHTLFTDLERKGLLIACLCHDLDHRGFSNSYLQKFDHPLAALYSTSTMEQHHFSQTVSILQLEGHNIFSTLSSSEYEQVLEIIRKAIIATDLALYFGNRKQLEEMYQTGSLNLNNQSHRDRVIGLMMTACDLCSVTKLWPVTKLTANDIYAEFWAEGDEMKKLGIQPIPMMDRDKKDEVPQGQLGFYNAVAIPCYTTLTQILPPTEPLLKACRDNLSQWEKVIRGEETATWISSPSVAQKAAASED
Test [6] is described as follows: Inhibitory concentration against human phosphodiesterase 8 activity. In a few lines:
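Scintillation proximity assay using a cAMP-PDE SPA kit, with 0.05 μM cAMP as substrate.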

Test [7] has as its target Dual 3',5'-cyclic-AMP and -GMP phosphodiesterase 11A (Homo sapiens, UniProt Q9HCR9). In words: Inhibition of human phosphodiesterase 11.
Test [8] addresses cGMP-dependent 3',5'-cyclic phosphodiesterase (Homo sapiens, UniProt O00408). Kind of test: Inhibition of human phosphodiesterase 2.
The target of test [9] is Phosphodiesterase 1 (Homo sapiens, UniProt P54750+Q01064+Q14123). In words: Inhibition of human phosphodiesterase 1. The format is protein assay.
Test [10] deals with Phosphodiesterase 4 (Homo sapiens, UniProt P27815+Q08499+Q07343+Q08493). Kind of test: Inhibition of human phosphodiesterase 4. It is filed as protein assay.
The target of test [11] is Phosphodiesterase 3 (Homo sapiens, UniProt Q14432+Q13370). Kind of test: Inhibition of human phosphodiesterase 3. It is filed as protein assay.
The target of test [12] is Phosphodiesterase 6. Kind of test: Inhibition of human phosphodiesterase 6. It is filed as protein assay.
Test [13] deals with Phosphodiesterase 7 (Homo sapiens, UniProt Q13946+Q9NP56). Kind of test: Inhibition of human phosphodiesterase 7. It is filed as protein assay.
Test [14] concerns the target High affinity cGMP-specific 3',5'-cyclic phosphodiesterase 9A (Homo sapiens, UniProt O76083). In words: Inhibition of Phosphodiesterase 9.

cGMP-dependent 3',5'-cyclic phosphodiesterase, sequence (O00408 whole entry): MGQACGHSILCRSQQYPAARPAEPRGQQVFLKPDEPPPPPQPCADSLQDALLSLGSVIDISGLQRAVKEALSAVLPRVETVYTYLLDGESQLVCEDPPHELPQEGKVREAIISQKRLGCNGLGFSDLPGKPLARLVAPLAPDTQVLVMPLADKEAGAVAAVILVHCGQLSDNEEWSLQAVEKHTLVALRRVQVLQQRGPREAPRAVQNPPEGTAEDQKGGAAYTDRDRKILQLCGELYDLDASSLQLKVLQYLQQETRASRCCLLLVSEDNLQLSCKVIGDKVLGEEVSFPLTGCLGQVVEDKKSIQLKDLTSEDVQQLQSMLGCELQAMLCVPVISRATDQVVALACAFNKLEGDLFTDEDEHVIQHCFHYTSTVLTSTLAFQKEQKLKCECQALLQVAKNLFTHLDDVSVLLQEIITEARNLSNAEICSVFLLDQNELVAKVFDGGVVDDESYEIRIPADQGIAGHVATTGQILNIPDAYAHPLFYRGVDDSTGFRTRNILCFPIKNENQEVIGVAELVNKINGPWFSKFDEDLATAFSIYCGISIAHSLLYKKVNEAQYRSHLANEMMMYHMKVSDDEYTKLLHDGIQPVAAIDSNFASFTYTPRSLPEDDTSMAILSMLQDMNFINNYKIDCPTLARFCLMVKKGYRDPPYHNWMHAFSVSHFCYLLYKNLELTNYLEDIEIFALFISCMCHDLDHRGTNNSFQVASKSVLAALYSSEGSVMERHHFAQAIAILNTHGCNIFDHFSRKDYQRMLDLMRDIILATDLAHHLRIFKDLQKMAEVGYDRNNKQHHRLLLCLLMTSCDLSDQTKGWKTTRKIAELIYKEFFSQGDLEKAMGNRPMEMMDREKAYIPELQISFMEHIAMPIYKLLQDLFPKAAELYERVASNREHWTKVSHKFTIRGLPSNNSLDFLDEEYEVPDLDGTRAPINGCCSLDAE
Dual 3',5'-cyclic-AMP and -GMP phosphodiesterase 11A, sequence (Q9HCR9 whole entry): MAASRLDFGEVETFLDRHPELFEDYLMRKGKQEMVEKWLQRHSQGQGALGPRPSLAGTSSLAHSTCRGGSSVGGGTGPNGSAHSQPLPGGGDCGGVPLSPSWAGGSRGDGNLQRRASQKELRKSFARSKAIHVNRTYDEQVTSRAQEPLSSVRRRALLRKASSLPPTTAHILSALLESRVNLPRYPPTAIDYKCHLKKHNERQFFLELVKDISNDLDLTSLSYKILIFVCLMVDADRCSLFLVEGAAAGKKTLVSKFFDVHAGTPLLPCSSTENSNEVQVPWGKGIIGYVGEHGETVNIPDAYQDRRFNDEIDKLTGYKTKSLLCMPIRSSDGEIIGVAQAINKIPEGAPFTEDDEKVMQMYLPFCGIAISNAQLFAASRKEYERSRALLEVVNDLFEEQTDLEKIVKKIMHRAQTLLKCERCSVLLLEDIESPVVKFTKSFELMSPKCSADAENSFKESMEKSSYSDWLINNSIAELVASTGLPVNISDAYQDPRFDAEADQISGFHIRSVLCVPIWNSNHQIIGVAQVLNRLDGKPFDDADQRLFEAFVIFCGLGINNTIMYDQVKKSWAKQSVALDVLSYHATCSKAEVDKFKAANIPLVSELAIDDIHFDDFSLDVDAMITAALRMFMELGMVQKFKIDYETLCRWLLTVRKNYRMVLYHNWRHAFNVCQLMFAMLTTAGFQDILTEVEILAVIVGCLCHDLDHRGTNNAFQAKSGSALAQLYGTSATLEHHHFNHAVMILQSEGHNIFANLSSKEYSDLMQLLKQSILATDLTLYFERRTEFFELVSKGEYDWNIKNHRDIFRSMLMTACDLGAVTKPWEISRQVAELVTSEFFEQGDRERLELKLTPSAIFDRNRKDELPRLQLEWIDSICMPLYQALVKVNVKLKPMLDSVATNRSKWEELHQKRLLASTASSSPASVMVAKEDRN
High affinity cGMP-specific 3',5'-cyclic phosphodiesterase 9A, sequence (O76083 whole entry): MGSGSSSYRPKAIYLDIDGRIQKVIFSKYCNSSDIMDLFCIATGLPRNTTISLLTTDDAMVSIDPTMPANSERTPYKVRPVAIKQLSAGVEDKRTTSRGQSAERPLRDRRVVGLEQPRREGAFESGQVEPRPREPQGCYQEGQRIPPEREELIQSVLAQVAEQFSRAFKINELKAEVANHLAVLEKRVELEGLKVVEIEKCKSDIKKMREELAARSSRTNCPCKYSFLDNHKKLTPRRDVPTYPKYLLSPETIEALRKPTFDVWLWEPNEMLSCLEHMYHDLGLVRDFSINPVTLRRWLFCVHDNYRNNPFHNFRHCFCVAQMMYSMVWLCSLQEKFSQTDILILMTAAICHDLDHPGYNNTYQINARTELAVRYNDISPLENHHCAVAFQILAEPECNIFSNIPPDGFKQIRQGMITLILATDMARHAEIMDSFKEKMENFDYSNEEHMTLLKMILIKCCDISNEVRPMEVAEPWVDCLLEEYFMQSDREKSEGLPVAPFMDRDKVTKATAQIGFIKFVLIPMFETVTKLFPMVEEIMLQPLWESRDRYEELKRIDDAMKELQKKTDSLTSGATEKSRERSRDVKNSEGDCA

In the case of `CCN1C(=O)c2c(nc(C)n2Cc2ccc(O)cc2)N2C[C@@H](Cc3ccccc3)N=C12`, the IC50 in test [1] came out at 15 nM. Besides, the Ratio in test [2] worked out at 40.
The molecule `CCN1C(=O)c2c(nc(Cc3ccccc3)n2Cc2ccc(OC)cc2)N2C[C@@H](Cc3ccccc3)N=C12` showed an IC50 in [1] of 130 nM. Further, the Ratio in test [2] was found to be 1.8.
Molecule `CCN1C(=O)c2nc(Cl)n(Cc3ccccc3)c2N2C[C@@H](Cc3ccccc3)N=C12` gave an IC50 in [1] of 60 nM. In addition, the Ratio in test [2] turned out to be 7.3.
In turn, `CCN1C(=O)c2c(nc(C#Cc3ccccc3)n2Cc2ccccc2)N2C[C@@H](Cc3ccccc3)N=C12` gave an IC50 in [1] of 40 nM. Moreover, the Ratio in [2] was determined as 3.6.
Turning to `CCN1C(=O)c2[nH]c(Cc3ccccc3)nc2N2C[C@@H](Cc3ccccc3)N=C12`, the results for the Ratio in test [3] and in [2] were > 2220 and 1.8, respectively.
The molecule `CCN1C(=O)c2c(nc(Cc3ccccc3)n2Cc2ccccc2)N2C[C@@H](Cc3ccccc3)N=C12` showed an inhibition in test [4] of 23%.
For `CCN1C(=O)c2nc(C#Cc3ccccc3)n(Cc3ccc(O)cc3)c2N2C[C@@H](Cc3ccccc3)N=C12`, the figures for the Ratio in test [3] and in [2] were > 1540 and 23, respectively. In [1], this molecule yielded a 50% inhibitory concentration (IC50) of 6.5 nM.
Consider `CC(C)N1C(=O)c2nc(Cc3ccccc3)n(Cc3ccccc3)c2N2C[C@@H](Cc3ccccc3)N=C21`, for which the inhibition in test [4] was 13%.
As to `CCCc1nc(C)c2c(=O)nc(-c3cc(S(=O)(=O)N4CCN(CC)CC4)ccc3OCC)[nH]n12`, the half-maximal inhibitory concentration (IC50) in test [5] was 790 nM; in test [6] it was > 10000 nM; in test [7], 130 nM; in [8], > 10000 nM.
For `O=C1c2nc(Cc3ccccc3)n(Cc3ccccc3)c2N2C[C@@H](Cc3ccccc3)N=C2N1C1CC1`, the inhibition in [4] stood at 12%.
As for `CCN1C(=O)c2nc(C#Cc3ccccc3)n(Cc3ccc(OC)cc3)c2N2C[C@@H](Cc3ccccc3)N=C12`, 20 nM corresponded to half-maximal inhibition in [1] (IC50). The Ratio in [2] turned out to be 4.5.
As for `CCCc1nn(C)c2c(=O)[nH]c(-c3cc(S(=O)(=O)N4CCN(C)CC4)ccc3OCC)nc12`, in test [6], the IC50 was > 10000 nM.
In [1], `CCN1C(=O)c2c(nc(C#Cc3ccccc3)n2Cc2ccc(O)cc2)N2C[C@@H](Cc3ccccc3)N=C12` had an IC50 of 5.3 nM. In addition, the Ratio in test [2] was determined as 19.8.
With `O=C1c2nc(Cc3ccccc3)n(Cc3ccccc3)c2N2C[C@@H](Cc3ccccc3)N=C2N1CC(F)(F)F`, the inhibition in test [4] came to 7%.
Take `CCN1C(=O)c2nc(C#Cc3ccccc3)n(Cc3ccccc3)c2N2C[C@@H](Cc3ccccc3)N=C12`: the Ratio in test [3] was > 303; in [2], 15.
As for `CCN1C(=O)c2c(nc(Cl)n2Cc2ccc(O)cc2)N2C[C@@H](Cc3ccccc3)N=C12`, the Ratio is > 4350 in test [3] and 93.5 in test [2]. For the same molecule, the IC50 in [1] was 2.3 nM.
`O=C1c2[nH]c(Cc3ccccc3)nc2N2C[C@@H](Cc3ccccc3)N=C2N1CC(F)(F)F` registered an inhibition in test [4] of 34%.
For `CCN1C(=O)c2nc(Br)n(Cc3ccc(O)cc3)c2N2C[C@@H](Cc3ccccc3)N=C12`, the Ratio in test [3] is > 1590; in [2] it was 51.3. This molecule also returned an IC50 in [1] of 7.8 nM.
In the case of `CCN1C(=O)c2[nH]c(Cc3ccccc3)nc2N2C[C@@H](C(C)C)N=C12`, the Ratio in [3] amounted to 59; in test [2] it was 1. The molecule also registered an IC50 in [1] of 28 nM.
For the molecule `CCN1C(=O)c2nc(Br)n(Cc3ccccc3)c2N2C[C@@H](Cc3ccccc3)N=C12`, half-maximal inhibition in test [1] (IC50) was put at 145 nM. Besides, in test [2], the Ratio was 4.5.
With `CN1C(=O)c2[nH]c(Cc3ccccc3)nc2N2C1=N[C@@H]1CCC[C@@H]12`, the Ratio in test [3] is 1.3.
As to `CN1C(=O)c2[nH]c(Cc3ccccc3)nc2N2C[C@@H](Cc3ccccc3)N=C12`, the Ratio in test [3] was found to be 11; in test [2], 2.3. In test [1], this molecule yielded an IC50 of 100 nM.
As to `O=C1c2nc(Cc3ccccc3)[nH]c2N2C[C@@H](Cc3ccccc3)N=C2N1C1CC1`, the inhibition in [4] was 21%.
Consider `CCN1C(=O)c2c(nc(I)n2Cc2ccc(O)cc2)N2C[C@@H](Cc3ccccc3)N=C12`, for which, in [1], the IC50 was found to be 3.3 nM. In addition, in test [2], the Ratio was found to be 93.9.
`CCN1C(=O)c2[nH]c(Cc3ccccc3)nc2N2C1=N[C@@H]1CCC[C@@H]12`: the Ratio in test [3] was determined as 342. Moreover, the IC50 in [1] worked out at 19 nM.
For `CCN1C(=O)c2c(nc(Br)n2Cc2ccc(OC)cc2)N2C[C@@H](Cc3ccccc3)N=C12`, in test [2], the Ratio amounted to 4.8.
`Oc1nc2n(c3nc(Cc4ccccc4)nc1-3)C[C@@H](Cc1ccccc1)N2` registered an inhibition in [4] of 22%.
On the same count and under the same terms, the result for `CCN1C(=O)c2c(nc(I)n2Cc2ccccc2)N2C[C@@H](Cc3ccccc3)N=C12` reads 32%.
On to `CC[C@@H]1CN2C(=N1)N(CC)C(=O)c1[nH]c(Cc3ccccc3)nc12`, for which the Ratio in test [3] was > 303; in test [2] it was 2.4. The molecule further returned an IC50 in test [1] of 33 nM.
In test [1], `CCN1C(=O)c2c(nc(Cc3ccccc3)n2Cc2ccc(O)cc2)N2C[C@@H](Cc3ccccc3)N=C12` yielded an IC50 of 29 nM. The Ratio in [2] was determined as 7.4.
Consider `CCN1C(=O)c2c(nc(C#Cc3ccccc3)n2Cc2ccc(OC)cc2)N2C[C@@H](Cc3ccccc3)N=C12`, for which, in test [1], inhibition was half-maximal at 14 nM (IC50). The Ratio in test [2] stood at 1.7.
For the molecule `CCN1C(=O)c2nc(Cc3ccccc3)n(Cc3ccccc3)c2N2C[C@@H](c3ccccc3)N=C12`, the midpoint of inhibition in [1], the IC50, lay at 40 nM. Further, the Ratio in test [2] was 1.3.
In [4], `CCCN1C(=O)c2[nH]c(Cc3ccccc3)nc2N2C[C@@H](Cc3ccccc3)N=C12` gave an inhibition of 25%.
`CC(C)N1C(=O)c2[nH]c(Cc3ccccc3)nc2N2C[C@@H](Cc3ccccc3)N=C21` showed an IC50 in test [1] of 22 nM. In addition, the Ratio in test [2] was 4.
As for `CCC[C@@H]1CN2C(=N1)N(CC)C(=O)c1[nH]c(Cc3ccccc3)nc12`, the values for the Ratio in [3] and in test [2] were > 167 and 0.7, respectively. The molecule further had an IC50 in [1] of 60 nM.
For `CCN1C(=O)c2nc(Br)n(Cc3ccc(OC)cc3)c2N2C[C@@H](Cc3ccccc3)N=C12`, the IC50 in test [1] was 48 nM. In addition, the Ratio in test [2] came to 7.8.
Regarding `CCN1C(=O)c2c(nc(Br)n2Cc2ccc(O)cc2)N2C[C@@H](Cc3ccccc3)N=C12`, the IC50 in test [9] was > 10000 nM; in test [5] it was 2200 nM; in test [10], 1400 nM; in test [11], > 10000 nM; in test [12], 180 nM; in test [6] it was > 10000 nM. Besides, the IC50 was 540 nM in [7]; 2.5 nM in test [1]; > 10000 nM in test [13]; > 10000 nM in test [8]; > 10000 nM in test [14]. The Ratio in test [3] is > 4000; in [2], 72.
For `CCC[C@@H]1CN2C(=N1)N(CC)C(=O)c1nc(Cc3ccccc3)n(Cc3ccccc3)c12`, the Ratio in test [3] is > 286; in [2], 4.9. The molecule further registered an IC50 in [1] of 35 nM.
In test [1], `CCN1C(=O)c2ncn(Cc3ccccc3)c2N2C[C@@H](Cc3ccccc3)N=C12` displayed an IC50 of 200 nM. For the same molecule, in test [2], the Ratio came out at 5.
`CC[C@@H]1CN2C(=N1)N(CC)C(=O)c1nc(Cc3ccccc3)n(Cc3ccccc3)c12` came in with an inhibition in test [4] of 4%.
`CCN1C(=O)c2nc(Cc3ccccc3)n(Cc3ccc(O)cc3)c2N2C[C@@H](Cc3ccccc3)N=C12` came in with an IC50 in test [1] of 28 nM. Further, the Ratio in test [2] came to 7.9.
For `CON1C(=O)c2nc(Cc3ccccc3)n(Cc3ccccc3)c2N2C[C@@H](Cc3ccccc3)N=C12`, the inhibition in test [4] amounted to 17%.
Still for that read-out and setting: under `C=CCN1C(=O)c2nc(Cc3ccccc3)n(Cc3ccccc3)c2N2C[C@@H](Cc3ccccc3)N=C12` stands 17%.
The molecule `CN1C(=O)c2nc(Cc3ccccc3)n(Cc3ccccc3)c2N2C[C@@H](Cc3ccccc3)N=C12` came in with an inhibition in test [4] of 6%.
As to `CN1CC(=O)N2[C@H](c3ccc4c(c3)OCO4)c3[nH]c4ccccc4c3C[C@@H]2C1=O`, the IC50 in test [9], in test [5], in test [11], in test [6], in [13] and in test [8] was > 10000 nM throughout. In addition, the IC50 in test [14] is > 10000 nM.
In [1], `CCN1C(=O)c2nc(Cc3ccccc3)n(Cc3ccc(OC)cc3)c2N2C[C@@H](Cc3ccccc3)N=C12` registered an IC50 of 38 nM. Besides, the Ratio in [2] worked out at 7.5.
On to `CCN1C(=O)c2nc(Cc3ccccc3)n(Cc3ccccc3)c2N2C[C@@H](Cc3ccccc3)N=C12`, for which the Ratio in test [3] is > 313; in [2], 5.3.
For `CCN1C(=O)c2nc(CCc3ccccc3)n(Cc3ccccc3)c2N2C[C@@H](Cc3ccccc3)N=C12`, the IC50 in test [1] turned out to be 74 nM. The Ratio in [2] came to 7.4.
